# Screening results (PubChem BioAssay)
# NR2E3 ag-1 = activates human photoreceptor nuclear receptor NR2E3. Q9Y5X4. inhibition of corepressor binding, % at 4.78 µM. AID 2300. GST-NR2E3/biotin-RetCOR TR-FRET, 1536-well. 0.12% of 320,000 active;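 active = percent inhibition above the cutoff of mean plus 3 SD of all tested compounds, set per screening campaign, cut at about 20% in these data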;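 note: 0% = DMSO wells and 100% = biotin wells as full block of FRET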
# Target sequence (Q9Y5X4 whole entry, looked up): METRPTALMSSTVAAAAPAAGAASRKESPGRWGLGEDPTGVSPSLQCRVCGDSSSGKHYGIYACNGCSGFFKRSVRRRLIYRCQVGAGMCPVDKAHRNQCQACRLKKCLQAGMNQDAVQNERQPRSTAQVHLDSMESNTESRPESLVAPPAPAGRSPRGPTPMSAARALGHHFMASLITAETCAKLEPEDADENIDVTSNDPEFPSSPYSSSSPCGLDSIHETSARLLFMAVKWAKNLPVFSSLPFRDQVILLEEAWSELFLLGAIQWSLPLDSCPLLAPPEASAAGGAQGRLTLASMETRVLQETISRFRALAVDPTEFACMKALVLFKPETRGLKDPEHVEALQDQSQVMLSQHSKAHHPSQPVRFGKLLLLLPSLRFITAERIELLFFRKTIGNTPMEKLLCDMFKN
#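 System: GST-NR2E3 and biotin-RetCOR proteins; probe or stimulus: 7 nM biotin-RetCOR; doses: compound at 4.8 µM, single dose; schedule: Compound–protein incubation for 5 h at 4 °C; detection: time-resolved FRET; read-out: percent inhibition; controls: biotin wells as high control, 0.6% DMSO wells as low control; format: 1536-well plates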
# 697 NFkB inh = lowers PMA/ionomycin-induced NF-kB signal in 697 B cells. 697 B-cell NF-kB luciferase reporter, 16 h. inhibition, % at 4 µM. 0.33% of 330,000 active; in the data active = inhibition above about 35%
# Jurkat NFkB inh = lowers PMA/ionomycin-induced NF-kB signal in Jurkat cells | PMA/ionomycin-induced NF-kB luciferase reporter, luminescence | inhibition, % at 4 µM | 0.53% of 330,000 active; in the data active = inhibition above about 50%
# NR2E3 ag-2 = human photoreceptor-specific nuclear receptor agonism. inhibition of corepressor binding, % at 3.98 µM. Q9Y5X4. CHO-S Gal4-NCOR/VP16-NR2E3 two-hybrid, luciferase. AID 602229. 0.35% of 360,000 active;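 active = inhibition above the mean of all tested compounds plus 3 SD, cut at about 70% in these data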;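 note: 0% = DMSO with NR2E3 transfected cells and 100% = cells lacking NR2E3 construct; higher means lower luciferase signal from less NR2E3 corepressor binding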
# miR-122 sensor = miR-122 inhibition in Huh7 cells; Huh7 miR-122 Renilla luciferase sensor, 48 h; neutral wells = 0, positive control = 100; activation (reporter increase), % at 12.5 µM; 0.3% of 340,000 active;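 active = mean replicate activation score at least 90 and every replicate individually at or above 90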;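 note: higher luciferase means less miR-122 activity so hits act as miR-122 inhibitors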
# FGF22 binding = binders of recombinant human FGF22 by thermal shift. SYPRO orange fluorescence; percent of sucrose octasulfate shift, DMSO zero. activity (Tm shift, normalised), % at 9.99 µM. 1.5% of 340,000 active;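 active = mean Tm shift, scaled 0 neutral to 100 positive control, at about 1.3% or above, every replicate too, limit read from the data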
# Target sequence (Q9HCT0 whole entry, looked up): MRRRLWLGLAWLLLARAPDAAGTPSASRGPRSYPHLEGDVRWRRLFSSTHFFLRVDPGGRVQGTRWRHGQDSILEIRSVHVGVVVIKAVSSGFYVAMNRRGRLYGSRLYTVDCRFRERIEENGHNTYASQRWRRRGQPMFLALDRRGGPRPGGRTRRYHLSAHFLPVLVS
# Jurkat NFkB conf = lowers PMA/ionomycin-induced NF-kB signal in Jurkat cells | shares compounds with Jurkat NFkB inh | Jurkat NF-kB luciferase, 16 h | inhibition, % at 4 µM | 27% of 2,700 active;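 active = inhibition reaching about 45% at 4 µM in either replicate, limit read from the data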;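 note: plate controls were PMA/ionomycin stimulated DMSO wells for no effect and unstimulated DMSO wells for full effect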
# * hit, by the source's call; . = no result given; [ ] = another dose, or the depositor's remark. Compounds with a hit are over-represented: about 2.2% of the library has one in this group of screens.
SMILES,NR2E3 ag-1,697 NFkB inh,Jurkat NFkB inh,NR2E3 ag-2,miR-122 sensor,FGF22 binding,Jurkat NFkB conf
Cc1cccc(NC(=O)c2cc3ccccc3o2)c1,0.4,-50.0,-172.9,-103.7,6.4,.,-96.4
CC1(C)C2CC=C(/C=N/NC(=S)Nc3cccnc3)C1C2 (stereo not given),5.6,0.5,10.5,-11.4,-6.4,0.1,.
COc1ccc2cc(CN(Cc3ccco3)C(=S)NCC3CCCO3)c(=O)[nH]c2c1 (stereo not given),2.7,-2.1,11.6,-1.6,.,0.2,.
N#Cc1ccc(Nc2nc(NCc3ccccc3)nc3ccsc23)cc1,.,.,.,-50.9,-4.4,0.0,.
Cc1cc(C(=O)Nc2cccc(C(=O)O)c2)oc1C,-3.4,-5.8,56.0*,-162.7,-4.3,.,5.3
CCC1(c2ccc(F)cc2)NC(=O)N(CC(=O)NC2CCCC(C)C2C)C1=O (stereo not given),.,24.5,21.4,17.5,-13.4,-0.3,.
COc1ccc(Cl)cc1NC(=O)c1[nH]c(C)c(C(C)=O)c1C,-13.0,1.0,-1.4,2.5,-0.4,-0.1,.
CCOc1ccc(-c2cn3ccccc3n2)cc1,1.4,-196.7,-152.8,-115.1,.,-0.1,-61.6
O=C(NCCO)Nc1ccc2nsnc2c1,-2.6,12.0,0.5,25.6,.,0.1,.
Clc1ccc(-c2cn3c(n2)-c2ccccc2C3)cc1Cl,-4.7,-245.8,-157.7,-162.7,-0.7,.,-112.0
COc1ccc2c3c([nH]c2c1)[C@H](CO)N(C(=O)c1ccccn1)CC31CN(C(=O)C2CC2)C1,.,.,.,.,.,-0.4,.
Cc1cc(Sc2ccc([N+](=O)[O-])cn2)ccc1Br,-2.6,14.3,61.6*,0.2,.,-0.1,24.9
Brc1ccc2nc(-c3c[nH]c4ccccc34)cn2c1,2.4,-144.9,-152.5,-160.9,13.2,0.6,-54.2
COc1ccc(S(=O)(=O)N(C)C[C@H]2Oc3c(NC(=O)c4cc(C)nn4C)cccc3C(=O)N([C@@H](C)CO)C[C@@H]2C)cc1,.,.,.,.,6.5[16.7 µM],1.1,.
CCN(CC)c1ccc(-c2nn3c(-c4n[nH]c5c4CCC5)nnc3s2)cc1,1.4,-9.0,58.3*,1.0,40.3,.,54.0*
O=C(Nc1nc2ccccc2[nH]1)c1cccc(Cl)c1,4.1,-235.3,-159.8,-118.6,-0.5,-0.2,-122.6
C[C@H](CO)N1C[C@H](C)[C@H](CN(C)S(C)(=O)=O)Oc2cc(C#CC3CC3)ccc2S1(=O)=O,.,.,.,.,21.7[16.7 µM],-0.1,.
Cc1ccc2cccc(NS(=O)(=O)c3ccccc3)c2n1,4.5,-7.7,98.6*,.,.,-0.1,42.9
Cc1ccc(/C(O)=C2/C(=O)C(=O)N(CCN3CCOCC3)C2c2cccnc2)cc1 (stereo not given),0.3,-7.9,-1.1,-0.3,3.6,.,.
Cc1ccc(S(=O)(=O)Nc2ccc3c(c2)C(=O)N([C@@H](C)CO)C[C@@H](C)[C@H](CN(C)S(=O)(=O)c2cccs2)O3)cc1,.,.,.,.,-1.7[16.7 µM],0.0,.
Cc1ccc(OCc2ccccc2Br)c([N+](=O)[O-])n1,-1.0,-5.4,-4.8,-46.7,-2.1,-0.2,.
COC(=O)CN1C(=S)N(c2ccc(F)cc2)C(=O)C1CC(=O)Nc1ccc(OC)cc1 (stereo not given),-0.7,20.1,9.7,-13.9,-1.1,0.1,.
N/C(=N\OCc1ccc([N+](=O)[O-])cc1)c1ccccn1,2.4,23.3,59.9*,.,.,.,64.8*
Cc1ccc(S(=O)(=O)N2CCCCC2CCNC(=O)C(=O)NCc2ccccc2)cc1 (stereo not given),-2.6,-56.9,62.6*,-47.0,.,-0.1,18.8
CCC(=O)c1ccc(OCC(=O)Nc2ccccc2N2CCCCC2)cc1,0.2,-10.8,51.4*,3.9,-4.6,0.1,10.8
SMILES,NR2E3 ag-1,697 NFkB inh,Jurkat NFkB inh,NR2E3 ag-2,miR-122 sensor,FGF22 binding,Jurkat NFkB conf
O=C(Nc1nc2ccsc2c(=O)s1)c1ccc(Cl)cc1,-8.3,-143.5,-198.9,-21.7,-0.5,0.0,-108.5
O=C(N/N=C/c1ccsc1)c1cc(-c2cccs2)nc2ccccc12,-2.8,-37.6,16.3,-70.9,3.4,-0.2,.
C/C(=N\N1CCN(Cc2ccccc2Cl)CC1)c1ccc([N+](=O)[O-])cc1,-0.3,-2.7,51.1*,6.8,0.8,-0.3,-6.8
Cc1cccc(N2CCN(C(=O)c3cc(S(=O)(=O)N4CCCC4)cn3C)CC2)c1C,-0.4,-47.1,61.1*,28.3,18.7,0.1,19.5
CCN(CC)S(=O)(=O)c1cc(NC(=O)CN2C(=O)NC3(CCCc4ccccc43)C2=O)ccc1C (stereo not given),1.2,2.4,11.3,26.4,.,0.0,.
C[C@H](NC(=O)C[C@H]1C=C[C@@H](NC(=O)Cc2ccccn2)[C@H](CO)O1)c1ccccc1,.,.,.,.,.,0.0,.
O=[N+]([O-])c1ccc(O)c(/C=N/Nc2nc3ccccc3[nH]2)c1,-0.1,-65.0,55.3*,-44.2,.,0.2,33.9
O=C(C[n+]1ccccc1)N/N=C/c1ccccc1Cl,3.6,15.6,-9.0,-3.7,-4.7,0.3,.
O=C(C1CCC(C(=O)N2CCc3ccccc32)CC1)N1CCc2ccccc21 (stereo not given),0.1,-19.1,-10.5,-25.1,-2.7,.,.
Nc1nc(-c2cccnc2)nc2sc3c(c12)CCCC3,0.5,-158.3,-159.1,-115.0,.,42.4,-53.4
Nc1ccc(-c2nnc(-c3ccc(N)cc3)o2)cc1,7.0,-89.5,-110.1,-95.3,2.9,-0.1,.
Cc1cccc(C)c1NC(=O)Cn1c(=O)c2cccn2c2ccccc21,0.8,-22.3,-11.4,-6.9,-7.8,0.0,.
C[C@H](CO)N1C[C@H](C)[C@H](CN(C)C(=O)Nc2cccc3ccccc23)Oc2ccc(NC(=O)Cc3cn(C)c4ccccc34)cc2C1=O,.,.,.,.,-1.2[16.7 µM],-0.4,.
OCCCNc1c2ccccc2nc2ccccc12,-3.7,17.8,84.0*,-36.7,-25.4,-0.3,-23.1
Cc1cc(N(C)C)ccc1N=Nc1ccc2ncccc2c1,0.3,-182.8,-164.6,-128.5,-8.5,-0.6,-104.6
Cc1nonc1OCCN1CCN(c2ccc([N+](=O)[O-])cc2)CC1,0.8,-17.7,58.4*,15.8,.,0.0,24.1
O=C(C[C@@H]1CC[C@H](NC(=O)Nc2ccc3c(c2)OCO3)[C@H](CO)O1)NCc1ccc(F)cc1,.,.,.,.,.,0.0,.
COc1ccc(S(=O)(=O)N(C)C[C@H]2Oc3c(NC(=O)c4ccncc4)cccc3C(=O)N([C@@H](C)CO)C[C@@H]2C)cc1,.,.,.,.,-2.0[16.7 µM],0.2,.
CCCCCCCn1c2c(c(=N)c3ccccc31)CCC2,1.6,25.3,72.0*,-18.0,-16.5,-0.1,66.8*
CN(C)CCCNc1cc(O)c2ncccc2c1,.,16.7,55.5*,-14.0,1.0,-0.1,25.2
C[C@H]1CN([C@@H](C)CO)C(=O)c2cccc(NC(=O)C3CCCCC3)c2O[C@@H]1CN(C)Cc1ccc(Oc2ccccc2)cc1,.,.,.,.,35.6[16.7 µM],-0.3,.
O=C(Nc1nc2c(s1)CCCC2)c1ccc(Br)s1,8.6,-221.3,-190.1,-138.0,-6.0,.,-104.8
